Read-outs that look alike come from different tables or passages of the source.
Assays:
ALK1 = ALK1 (Homo sapiens, UniProt P37023); assay: In vitro kinase reaction; format: biochemical
In short: (§1)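 Radiometric filter-binding assay with purified recombinant kinase/substrate pairs. Reactions ran with ATP plus 33P-ATP (10 μM final) at 10 test compound concentrations in triplicate, in 20 mM Hepes pH 7.5, 10 mM MgCl2, 1 mM EGTA, 2 mM DTT, 1% DMSO, for 120 min at 25 °C. Products were spotted on P81 paper and washed in 0.75% phosphoric acid. Activity was expressed as % of DMSO control; IC50 came from curve fitting.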

ALK3 = ALK3 (Homo sapiens, UniProt P36894); assay: In vitro kinase reaction; format: biochemical
Chain of ALK3 (P36894 24-532): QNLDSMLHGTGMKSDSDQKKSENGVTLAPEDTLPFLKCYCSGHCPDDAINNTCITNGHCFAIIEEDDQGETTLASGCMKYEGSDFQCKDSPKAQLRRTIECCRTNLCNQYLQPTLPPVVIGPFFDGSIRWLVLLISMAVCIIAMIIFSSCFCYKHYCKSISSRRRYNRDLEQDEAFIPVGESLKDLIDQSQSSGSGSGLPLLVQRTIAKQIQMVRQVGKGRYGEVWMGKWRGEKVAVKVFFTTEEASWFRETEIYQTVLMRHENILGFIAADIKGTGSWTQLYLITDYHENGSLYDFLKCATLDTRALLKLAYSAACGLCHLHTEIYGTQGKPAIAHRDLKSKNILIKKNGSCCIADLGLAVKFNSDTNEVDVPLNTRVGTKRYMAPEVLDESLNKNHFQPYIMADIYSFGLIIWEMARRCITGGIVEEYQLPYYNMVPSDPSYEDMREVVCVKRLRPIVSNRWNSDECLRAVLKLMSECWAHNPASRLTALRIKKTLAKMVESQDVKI
In short: as §1

BMPR-2 = target: T1, BMPR-2 (Homo sapiens, UniProt Q13873); assay: In vitro kinase reaction; format: biochemical; conditions: 10 μM ATP, 120 minutes at 25 °C
T1 sequence (Q13873 27-1038): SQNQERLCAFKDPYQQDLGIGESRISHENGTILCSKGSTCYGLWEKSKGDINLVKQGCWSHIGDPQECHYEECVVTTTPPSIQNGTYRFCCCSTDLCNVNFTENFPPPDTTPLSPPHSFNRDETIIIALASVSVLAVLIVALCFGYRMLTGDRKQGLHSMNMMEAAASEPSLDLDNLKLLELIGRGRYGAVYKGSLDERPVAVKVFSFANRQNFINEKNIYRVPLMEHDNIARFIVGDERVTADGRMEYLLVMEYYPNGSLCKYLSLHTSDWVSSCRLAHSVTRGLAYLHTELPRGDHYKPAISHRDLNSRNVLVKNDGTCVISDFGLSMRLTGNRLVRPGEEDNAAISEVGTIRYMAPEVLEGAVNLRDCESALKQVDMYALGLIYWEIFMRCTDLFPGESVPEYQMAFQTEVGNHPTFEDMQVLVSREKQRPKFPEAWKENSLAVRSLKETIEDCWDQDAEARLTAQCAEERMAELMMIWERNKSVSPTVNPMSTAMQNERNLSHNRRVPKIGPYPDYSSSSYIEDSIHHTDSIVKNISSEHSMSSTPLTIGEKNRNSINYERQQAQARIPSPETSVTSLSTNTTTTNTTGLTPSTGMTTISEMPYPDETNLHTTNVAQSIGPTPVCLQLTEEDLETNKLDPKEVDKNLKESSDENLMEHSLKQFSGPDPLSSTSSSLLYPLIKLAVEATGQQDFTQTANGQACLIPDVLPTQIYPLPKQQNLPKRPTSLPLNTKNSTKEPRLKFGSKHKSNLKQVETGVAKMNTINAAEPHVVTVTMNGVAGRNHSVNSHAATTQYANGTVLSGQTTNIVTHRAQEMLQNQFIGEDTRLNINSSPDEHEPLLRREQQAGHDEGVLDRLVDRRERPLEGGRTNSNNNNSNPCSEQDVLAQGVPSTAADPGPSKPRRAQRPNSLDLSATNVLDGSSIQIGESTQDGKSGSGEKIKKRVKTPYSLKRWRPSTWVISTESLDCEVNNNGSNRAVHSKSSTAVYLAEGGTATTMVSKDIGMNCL
In short: as §1

Id1 [1] = assay: Id1 mRNA expression by qPCR in NIH3T3 cells; format: cell-based, mouse; conditions: for Id1 RNA levels on serum induction: then 20% serum 0 to 120 minutes; for response of the Id1 gene to serum: data not shown
c-fos = c-fos mRNA expression by qPCR in NIH3T3 cells; format: cell-based, mouse; conditions: then 20% serum
In short: (§2)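 NIH3T3 cells were starved overnight in 0.2% serum and pretreated 1 hour with test compound. They were then induced with 20% NCS for 0–120 min. RNA was taken up in Tri Reagent, and cDNA was made from 1 μg total RNA with random hexamers. qPCR was normalised to 18s rRNA. Values are means of three experiments ± standard deviations.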

Id3 = Id3 mRNA expression by qPCR in NIH3T3 cells; format: cell-based, mouse; conditions: NIH3T3, AZD0530 100 nM 1 hour, then 20% serum
In short: as §2

[2] = test system: plasminogen activator inhibitor-1 (PAI-1); assay: PAI-1 mRNA expression by qPCR in NIH3T3 cells; format: cell-based, mouse; conditions: NIH3T3, AZD0530 100 nM 1 hour, then 20% serum
In short: as §2

Id1 promoter = Id1 promoter luciferase reporter assay in NIH3T3 cells; format: cell-based, mouse
c-fos promoter = c-fos promoter luciferase reporter assay in NIH3T3 cells; format: cell-based, mouse; conditions: NIH3T3, AZD0530 100 nM 1 hour, then 20% NCS 4 hours
In short: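 NIH3T3 cells, 4 × 10^4 per well, were transfected with 100 ng c-fos promoter firefly reporter plus 100 ng SV40-Renilla control. Next day they were starved overnight in 0.2% NCS, treated 1 hour with 100 nM test compound, then induced with 20% NCS for 4 hours. Dual-luciferase assay; firefly was normalised to Renilla.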

[3] = test system: constitutively active ALK1; assay: Id1 reporter activated by constitutively active ALK1 in NIH3T3 cells; format: cell-based; conditions: NIH3T3, Id1 −1150 reporter, AZD0530 100 nM overnight in 0.2% serum
In short: (§3)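 NIH3T3 cells, 4 × 10^4 per well, received fresh 10% NCS and were then transfected with 100 ng Renilla SV40 control, 100 ng mouse Id1 −1150 firefly reporter and 25 ng constitutively active ALK. Next day they went into 0.2% serum with 100 nM test compound or DMSO overnight. Dual-luciferase readout; firefly was normalised to Renilla.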

[4] = target: constitutively active ALK3 (Homo sapiens, UniProt P36894, Q233D); assay: Id1 reporter activated by constitutively active ALK3 in NIH3T3 cells; format: cell-based; conditions: NIH3T3, Id1 −1150 reporter, AZD0530 100 nM overnight in 0.2% serum
Chain of constitutively active ALK3 (P36894 24-532 Q233D): as the sequence (P36894 24-532) above, with Q210D counted along it
In short: as §3

HCT116 cells = assay: Proliferation of HCT116 cells; format: cell-based; conditions: preliminary results
Id1 [5] = conditions: A549 lung carcinoma cell line; cited from earlier work
Smad1/5 = conditions: A549 cells; cited from earlier work
phospho-Smad1/5/8 [6] = assay: Phospho-Smad1/5/8 immunoblot in NIH3T3 cells; format: cell-based, mouse; conditions: NIH3T3, Dorsomorphin 1μM 1 hour, then serum
phospho-Smad1/5/8 [7] = assay: Phospho-Smad1/5/8 immunoblot in HCT116 cells; format: cell-based; conditions: HCT116, Dorsomorphin 1 μm
In short: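 HCT116 cells were starved overnight in 0.2% serum with DMSO or test compound, lysed in passive lysis buffer and cleared at 11,000 × g. Proteins were run by SDS-PAGE and blotted to nitrocellulose. Phospho-Smad1/5/8 primary (1:1000) was applied overnight at 4°C, followed by fluorescent secondary (1:10,000) and infrared imaging. Actin served as loading control.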

Id1 [8] = assay: Id1 mRNA expression by qPCR in HCT116 cells; format: cell-based; conditions: HCT116, Dorsomorphin 1 μm
In short: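 HCT116 cells, kept in DMEM with 10% FBS at 5% CO2, were starved overnight in 0.2% serum with DMSO or test compound. RNA was isolated in Tri Reagent. cDNA was made from 1 μg total RNA with random hexamers. Id1 mRNA was quantified by qPCR normalised to 18s rRNA.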

Smad1/5/8 = assay: Total Smad1/5/8 immunoblot in NIH3T3 cells; format: cell-based, mouse; conditions: NIH3T3, Dorsomorphin 1μM 1 hour, then serum
In short: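 Serum-starved NIH3T3 cells were treated 1 hour with DMSO or test compound, then serum-stimulated. Lysis was in passive lysis buffer, followed by SDS-PAGE (10% or 12%) and nitrocellulose transfer with 6% milk block. Phospho-specific or total primaries (1:1000) were applied overnight at 4°C, then fluorescent secondaries (1:10,000) for 1 hour at room temperature, with infrared imaging. Actin served as loading control.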

Id1 [9] = conditions: MDA-MB-231 breast carcinoma line; cited from earlier work
[10] = NIH3T3, AZD0530 100 nM 1 hour, then 20% NCS 4 hours

Chain of ALK1 (P37023 22-503): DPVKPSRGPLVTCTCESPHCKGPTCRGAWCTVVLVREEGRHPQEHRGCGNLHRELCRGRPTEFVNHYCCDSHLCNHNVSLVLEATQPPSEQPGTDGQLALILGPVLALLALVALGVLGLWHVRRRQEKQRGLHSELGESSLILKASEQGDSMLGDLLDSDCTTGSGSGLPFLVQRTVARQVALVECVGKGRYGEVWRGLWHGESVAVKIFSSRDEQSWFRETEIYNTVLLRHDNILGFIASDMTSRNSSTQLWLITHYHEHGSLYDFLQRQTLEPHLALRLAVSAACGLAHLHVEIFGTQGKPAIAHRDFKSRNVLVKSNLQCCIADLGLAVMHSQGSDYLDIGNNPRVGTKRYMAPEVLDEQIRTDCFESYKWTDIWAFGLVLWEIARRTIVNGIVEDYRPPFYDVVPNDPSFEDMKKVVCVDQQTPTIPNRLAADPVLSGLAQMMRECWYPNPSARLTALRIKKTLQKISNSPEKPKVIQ

CN1CCN(CCOc2cc(OC3CCOCC3)c3c(Nc4c(Cl)ccc5c4OCO5)ncnc3c2)CC1 [AZD0530, saracatinib]
IC50 (ALK1): 3 to 30 nM
IC50 (ALK3): 3 to 30 nM
inhibition of BMPR-2 kinase activity (BMPR-2): no inhibition
Id1 serum induction, mRNA expression (Id1 [1]; NIH3T3, AZD0530 100 nM 1 hour, then 20% serum): complete loss
c-fos induction by serum (mRNA) (c-fos; NIH3T3, AZD0530 100 nM 1 hour): no effect
Id3 expression on serum induction (Id3): strongly reduced
PAI-1 serum activation (mRNA) [2]: decrease in serum activation
Id1 serum induction, promoter activation (−1150 Id1 reporter) (Id1 promoter; [10]): complete loss
serum induction of the 4X BRE-SBE reporter (Id1 promoter; [10]): blocked
serum induction of the c-fos promoter (reporter) (c-fos promoter): little effect
activation of the Id1 promoter by constitutively active ALK1 [3]: significantly decreased
activation of the Id1 promoter by constitutively active ALK3 [4]: significantly decreased
proliferation of HCT116 cells (HCT116 cells): did not reduce
Id1 expression (Id1 [5]): inhibit Id1 expression
activation of Smad1/5 (Smad1/5): prevented activation

c1cc(-c2cnn3cc(-c4ccc(OCCN5CCCCC5)cc4)cnc23)ccn1 [Dorsomorphin, dorsomorphin]
induction of Id1 mRNA in response to serum (Id1 [1]; NIH3T3, Dorsomorphin 1 hour, then 20% NCS 1 hour): strongly inhibited
phosphorylation of Smad1/5/8 (phospho-Smad1/5/8 [6]): inhibits the phosphorylation
phospho-Smad1/5/8 levels (phospho-Smad1/5/8 [7]): inhibition
Id1 expression (mRNA) (Id1 [8]): inhibition
total level of Smad1/5/8 (Smad1/5/8): unchanged

O=c1cc(N2CCOCC2)oc2c(-c3ccccc3)cccc12 [LY294002]
Id1 RNA levels on serum induction (Id1 [1]; NIH3T3, LY294002 10 μM 1 hour): unchanged
c-fos expression on serum induction (c-fos; NIH3T3, LY294002 10 μM 1 hour): little effect

O=C(NOC[C@H](O)CO)c1ccc(F)c(F)c1Nc1ccc(I)cc1F [PD0325901]
Id1 RNA levels on serum induction (Id1 [1]; NIH3T3, PD0325901 5 μM 1 hour): unchanged
c-fos expression on serum induction (c-fos; NIH3T3, PD0325901 5 μM 1 hour): dramatically decreased

CC(C)(C)n1nc(-c2ccc(Cl)cc2)c2c(N)ncnc21 [PP2]
response of the Id1 gene to serum (Id1 [1]): Neither another Src inhibitor, PP2, nor the BCR-abl inhibitor, imatinib, had any effect
Id1 expression (Id1 [9]): inhibited Id1 expression

C[C@@H]1C[C@@H]([C@H](O)CC2CC(=O)NC(=O)C2)C(=O)[C@@H](C)C1 [cycloheximide]
BMP2 induction of Id1 in the presence of the protein synthesis inhibitor (Id1 [1]; NIH3T3, 50 μg/ml cycloheximide, BMP2 (supplemental Fig. S3)): higher

Cc1ccc(NC(=O)c2ccc(CN3CCN(C)CC3)cc2)cc1Nc1nccc(-c2cccnc2)n1 [imatinib]
response of the Id1 gene to serum (Id1 [1]): Neither another Src inhibitor, PP2, nor the BCR-abl inhibitor, imatinib, had any effect

B1: Noggin: BMP antagonist noggin (protein, UniProt Q13253 28-232, looked up)
Noggin: QHYLHIRPAPSDNLPLVDLIEHPDPIFDPKEKDLNETLLRSLLGGHYDPGFMATSPPEDRPGGGGGAAGGAEDLAELDQLLRQRPSGAMPSEIKGLEFSEGLAQGKKQRLSKKLRRKLQMWLWSQTFCPVLYAWNDLGSRFWPRYVKVGSCFSKRSCSVPEGMVCKPSKSVHLTVLRWRCQRRGGQRCGWIPIQYPIISECKCSC
serum induction of Id1 mRNA (Id1 [1]; NIH3T3, 100 ng/ml noggin during serum-starvation, 20% serum): abolished serum induction
serum activation of the Id1 promoter (reporter assay) (Id1 promoter; NIH3T3, mId1 −1150 reporter, noggin during serum-starvation, 20% serum): abolished serum activation
